From ChEMBL document CHEMBL2046336, “Structure-activity relationships of saponin derivatives: a series of entry inhibitors for highly pathogenic H5N1 influenza virus” (Eur J Med Chem, 2012)
Active and inactive are the calls of the source. The rule behind the calls is not given here.

Assays:
Assay type in all cases: cell-based
[1] = Inhibition of Influenza A virus (A/Bar-headed Goose/Qinghai/59/05(H5N1)) hemagglutininin-mediated viral entry into human A549 cells after 48 hrs postinfection by luminometric analysis
Summary of the method: (§1)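 A549 cells seeded at 5 × 10⁴ per well; test compounds added 15 min before HIV-luc pseudovirions bearing the H5N1 HA (Qinghai or Viet Nam strain) or VSV-G envelope, then incubated. Pseudovirion supernatants were filtered and used directly for infection.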

[2] = Inhibition of Influenza A virus (A/Viet Nam/1203/2004(H5N1)) hemagglutininin-mediated viral entry into human A549 cells after 48 hrs postinfection by luminometric analysis; summary of the method: as §1
A549 [3] = experiment: Inhibition of Vesicular stomatitis virus envelope glycoprotein-mediated viral entry into human A549 cells after 48 hrs postinfection by luminometric analysis; summary of the method: as §1
A549 [4] = experiment: Cytotoxicity against human A549 cells after 48 hrs; conditions: a549, 48 h

Row | SMILES | IC50 [1] [µM] | IC50 [2] [µM] | inhibition (A549 [3]) | Activity (A549 [4])
1 | CO[C@H]1[C@H](O[C@H]2[C@H](O[C@H]3CC[C@@]4(C)[C@H](C3)[C@@H](O)C[C@@H]3[C@@H]4CC[C@]4(C)[C@@H]5[C@H](C[C@@H]34)O[C@]3(CC[C@@H](C)CO3)[C@H]5C)O[C@H](CO)[C@@H](O[C@@H]3O[C@@H](C)[C@H](O)[C@@H](O)[C@H]3OC)[C@@H]2O)O[C@@H](C)[C@H](O)[C@H]1O | 31 | 15 | inactive | Non-toxic
2 | CO[C@@H]1[C@@H](O)[C@@H](O)[C@H](O[C@H]2[C@H](O[C@H]3CC[C@@]4(C)[C@H](C3)[C@@H](O)C[C@@H]3[C@@H]4CC[C@]4(C)[C@@H]5[C@H](C[C@@H]34)O[C@]3(CC[C@@H](C)CO3)[C@H]5C)O[C@H](CO)[C@@H](O[C@@H]3O[C@@H](C)[C@H](OC)[C@@H](O)[C@H]3O)[C@@H]2O)O[C@H]1C | – | 24 | inactive | Non-toxic
3 | COC[C@H]1O[C@@H](O[C@H]2CC[C@@]3(C)[C@H](C2)[C@@H](O)C[C@@H]2[C@@H]3CC[C@]3(C)[C@@H]4[C@H](C[C@@H]23)O[C@]2(CC[C@@H](C)CO2)[C@H]4C)[C@H](O[C@@H]2O[C@@H](C)[C@H](O)[C@@H](O)[C@H]2O)[C@@H](O)[C@@H]1O[C@@H]1O[C@@H](C)[C@H](O)[C@@H](O)[C@H]1O | 12 | 9 | inactive | Non-toxic
4 | CO[C@@H]1[C@@H](O[C@@H]2O[C@@H](C)[C@H](O)[C@@H](O)[C@H]2O)[C@H](O[C@H]2CC[C@@]3(C)[C@H](C2)[C@@H](O)C[C@@H]2[C@@H]3CC[C@]3(C)[C@@H]4[C@H](C[C@@H]23)O[C@]2(CC[C@@H](C)CO2)[C@H]4C)O[C@H](CO)[C@H]1O[C@@H]1O[C@@H](C)[C@H](O)[C@@H](O)[C@H]1O | 25 | 13 | inactive | Non-toxic
5 | CO[C@@H]1[C@@H](O)[C@H](C)O[C@@H](O[C@H]2[C@H](O[C@H]3CC[C@@]4(C)[C@H](C3)[C@@H](O)C[C@@H]3[C@@H]4CC[C@]4(C)[C@@H]5[C@H](C[C@@H]34)O[C@]3(CC[C@@H](C)CO3)[C@H]5C)O[C@H](CO)[C@@H](O[C@@H]3O[C@@H](C)[C@H](O)[C@@H](OC)[C@H]3O)[C@@H]2O)[C@@H]1O | 28 | 16 | inactive | Non-toxic
6 | C[C@@H]1CC[C@@]2(OC1)O[C@H]1C[C@H]3[C@@H]4C[C@H](O)[C@H]5C[C@@H](O[C@@H]6O[C@H](CO)[C@@H](O[C@@H]7OC[C@H](O)[C@H](O)[C@H]7O)[C@H](O)[C@H]6O[C@@H]6OC[C@H](O)[C@H](O)[C@H]6O)CC[C@]5(C)[C@H]4CC[C@]3(C)[C@H]1[C@@H]2C | > 50 | > 50 | inactive | Non-toxic
7 | C[C@@H]1CC[C@@]2(OC1)O[C@H]1C[C@H]3[C@@H]4C[C@@H](O)[C@H]5C[C@@H](O[C@@H]6O[C@H](CO)[C@@H](O[C@@H]7O[C@@H](C)[C@H](O)[C@@H](O)[C@H]7O)[C@H](O)[C@H]6O[C@@H]6O[C@@H](C)[C@H](O)[C@@H](O)[C@H]6O)CC[C@]5(C)[C@H]4CC[C@]3(C)[C@H]1[C@@H]2C | 18 | 11 | inactive | Non-toxic
8 | CC(=O)O[C@H]1C[C@@H]2[C@H](CC[C@]3(C)[C@@H]4[C@H](C[C@@H]23)O[C@]2(CC[C@@H](C)CO2)[C@H]4C)[C@@]2(C)CC[C@H](O[C@@H]3O[C@H](CO)[C@@H](O[C@@H]4O[C@@H](C)[C@H](O)[C@@H](O)[C@H]4O)[C@H](O)[C@H]3O[C@@H]3O[C@@H](C)[C@H](O)[C@@H](O)[C@H]3O)C[C@H]12 | 7.6 | 9.3 | inactive | Non-toxic
9 | C[C@@H]1CC[C@@]2(OC1)O[C@H]1C[C@H]3[C@@H]4C[C@H](O)[C@H]5C[C@@H](O[C@@H]6O[C@H](CO)[C@@H](O[C@@H]7O[C@@H](C)[C@H](O)[C@@H](O)[C@H]7O)[C@H](O)[C@H]6O[C@@H]6O[C@@H](C)[C@H](O)[C@@H](O)[C@H]6O)CC[C@]5(C)[C@H]4CC[C@]3(C)[C@H]1[C@@H]2C | 7.2 | 7.8 | inactive | Non-toxic
10 | C[C@@H]1CC[C@@]2(OC1)O[C@H]1C[C@H]3[C@@H]4C[C@H](O)[C@H]5C[C@@H](O)CC[C@]5(C)[C@H]4CC[C@]3(C)[C@H]1[C@@H]2C [CHLOROGENIN] | > 50 | > 50 | – | –
11 | CCS[C@@H]1O[C@H](CO)[C@@H](O[C@@H]2O[C@@H](C)[C@H](O)[C@@H](O)[C@H]2O)[C@H](O)[C@H]1O[C@@H]1O[C@@H](C)[C@H](O)[C@@H](O)[C@H]1O | > 50 | > 50 | inactive | Non-toxic
12 | C[C@@H]1CC[C@@]2(OC1)O[C@H]1C[C@H]3[C@@H]4C[C@H](O[C@@H]5O[C@@H](C)[C@H](O)[C@@H](O)[C@H]5O)[C@H]5C[C@@H](O[C@@H]6O[C@H](CO)[C@@H](O[C@@H]7O[C@@H](C)[C@H](O)[C@@H](O)[C@H]7O)[C@H](O)[C@H]6O[C@@H]6O[C@@H](C)[C@H](O)[C@@H](O)[C@H]6O)CC[C@]5(C)[C@H]4CC[C@]3(C)[C@H]1[C@@H]2C | > 50 | > 50 | inactive | Non-toxic
13 | C[C@@H]1O[C@@H](O[C@H]2[C@H](O)[C@@H](O[C@@H]3O[C@@H](C)[C@H](O)[C@@H](O)[C@H]3O)C(O)O[C@@H]2CO)[C@H](O)[C@H](O)[C@H]1O (some centres not stated) [CHACOTRIOSE] | > 50 | > 50 | inactive | Non-toxic
14 | C[C@@H]1CC[C@@]2(OC1)O[C@H]1C[C@H]3[C@@H]4CC(=O)[C@H]5C[C@@H](O[C@@H]6O[C@H](CO)[C@@H](O[C@@H]7O[C@@H](C)[C@H](O)[C@@H](O)[C@H]7O)[C@H](O)[C@H]6O[C@@H]6O[C@@H](C)[C@H](O)[C@@H](O)[C@H]6O)CC[C@]5(C)[C@H]4CC[C@]3(C)[C@H]1[C@@H]2C | 20 | 12 | inactive | Non-toxic
15 | COC(=O)[C@]12CC[C@@H](C)[C@H](C)[C@H]1C1=CC[C@@H]3[C@@]4(C)CC[C@H](O[C@@H]5O[C@H](CO)[C@@H](O[C@@H]6O[C@@H](C)[C@H](O)[C@@H](O)[C@H]6O)[C@H](O)[C@H]5O[C@@H]5O[C@@H](C)[C@H](O)[C@@H](O)[C@H]5O)C(C)(C)[C@@H]4CC[C@@]3(C)[C@]1(C)CC2 | 6 | 8.5 | inactive | Non-toxic
